Screening data as filed in PubChem.
SKN-1 block – C. elegans SKN-1 inhibition; C. elegans VP596 Pgst-4::GFP/RFP ratio, acrylamide-induced, 24 h; inhibition, % at 21.8 µM; 360,000 tested, 0.49% active; AID 624304;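 active = interference check ratio from 0.5 to 1.5 plus GFP to RFP signal ratio inhibition reaching or exceeding a fixed threshold, cut at about 30% in these data, passing the limit was not always enough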
Rce1 inh – inhibitors of yeast Ras-converting enzyme | Q03530 | 290,000 tested, 0.27% active | calls only | yeast membranes, quenched prenylated peptide cleavage fluorescence;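 active = fall in fluorescence gain of 50% or more versus controls, with final raw signal at or below 3038400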;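 also: plate controls were neutral control wells for no effect and wells lacking membranes for full effect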
Myeloid diff 2 – promotes myeloid progenitor differentiation. ER-HoxA9 myeloid progenitors, lysozyme-GFP differentiation, flow cytometry. calls only at 10 µM. 360,000 tested, 1% active. AID 624256;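 active = normalized GFP-positive differentiation at or above the plate's own cutoff, the solvent-only control mean plus 3 SD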;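 also: cells exposed to compound for four days before flow analysis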
GRK2 aptamer HTS – inhibitors of human GRK2 displacing RNA aptamer | P25098 | bead flow cytometry, FAM-aptamer displacement from GRK2 | inhibition of aptamer binding, % at 10 µM | 330,000 tested, 0.59% active;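 active = inhibition of aptamer binding above 40%, roughly 3 SD of noise, on plates passing a quality check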;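 also: median bead fluorescence of bound FAM aptamer so fluorescent compounds give negative values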
Target sequence (P25098 whole entry, looked up): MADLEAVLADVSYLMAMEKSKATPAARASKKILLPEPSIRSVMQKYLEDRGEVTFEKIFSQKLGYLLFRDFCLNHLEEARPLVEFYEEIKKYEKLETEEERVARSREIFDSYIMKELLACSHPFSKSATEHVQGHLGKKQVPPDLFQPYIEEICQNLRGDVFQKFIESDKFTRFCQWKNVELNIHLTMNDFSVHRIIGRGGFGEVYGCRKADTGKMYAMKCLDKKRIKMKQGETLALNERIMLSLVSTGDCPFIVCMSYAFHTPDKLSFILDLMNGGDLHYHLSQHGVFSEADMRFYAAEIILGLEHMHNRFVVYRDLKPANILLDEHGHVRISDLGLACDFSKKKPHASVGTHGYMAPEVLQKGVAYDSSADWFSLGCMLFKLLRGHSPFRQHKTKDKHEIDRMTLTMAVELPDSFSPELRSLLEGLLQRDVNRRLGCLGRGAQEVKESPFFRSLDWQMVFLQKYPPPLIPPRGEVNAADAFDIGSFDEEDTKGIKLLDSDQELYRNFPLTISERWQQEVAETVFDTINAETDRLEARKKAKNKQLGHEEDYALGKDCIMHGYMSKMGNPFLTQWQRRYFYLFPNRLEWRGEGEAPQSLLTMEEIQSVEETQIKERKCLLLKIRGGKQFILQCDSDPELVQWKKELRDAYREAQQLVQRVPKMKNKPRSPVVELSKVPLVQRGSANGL
Rin1-Abl PPI inh – blocks binding of human Rin1 to Abl; TR-FRET Rin1/Abl binding, biochemical; inhibition, % at 7.35 µM; 360,000 tested, 0.4% active; AID 588664; in the data active = inhibition above about 5%, passing the limit was not always enough
T cell modulator – T cell immune modulation candidate | 2C CD8+ T cell-vesicle binding, flow cytometry; stronger effect = lower value | response (vesicle binding), % at 7 µM | 330,000 tested, 0.068% active | AID 2052;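 active = response, share of CD8 T cells binding vesicles, and their 90th percentile fluorescence all below set limits, cut at about 80% in these data, passing the limit was not always enough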;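 also: values below 100% mean blocked vesicle binding to the CD8+ T cells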
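incubation = binding step 1.5 h, 37 °C, antibody labelling 20 min, ice | test system = 2C mouse CD8+ T cells | read-out basis = percent CD8+ FL2 mean versus row control | controls = Peptide-free naked vesicles (low) and QL9 vesicles with 0.7% DMSO vehicle (high) | detection = flow cytometry of vesicle-bound cells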
The depositor's hits bear a star; i = inactive; . = not tested or not shown; + = active, no number; ! = a repeat was not active. Most compounds without a hit are left out; they make up all but 2.6% or so of the library.

SMILES	SKN-1 block	Rce1 inh	Myeloid diff 2	GRK2 aptamer HTS	Rin1-Abl PPI inh	T cell modulator
CN(C)C(=O)c1ccc(NC(=O)COC(=O)CCN=C2NS(=O)(=O)c3ccccc32)cc1	27	.	i	.	0	.
O=C(Nc1ccc(Cl)cn1)c1cc2c(s1)-c1ccccc1OC2	38*	i	i	0	-4	152
CCc1ccc(C(=O)Nn2cnc3ccccc3c2=O)cc1	8	i	i	1	4	510
COc1cccc(CN(C)C(=O)CCNC(=O)c2ccc(Br)cc2)c1	-4	i	+	0	-4	935
COc1ccc(CC(N)c2csc(Nc3cc(NCCCO)ncn3)n2)cc1 (centres undefined)	2	.	+	.	-3	.
O=C1N=C(N2CCCC2)S/C1=C\c1ccccc1	14	i	+	5	-5	360
Cc1ccc2c(CN3CCN(Cc4ccc5c(c4)OCO5)CC3)cc(=O)oc2c1C	-4	+!	i	0	-6	380
COCC1CCCN(Cc2cn(-c3ccccc3F)nc2-c2cc(C)sc2C)C1 (centres undefined)	14	i	i	0	-3	162
CC(C)(C)OC(=O)NN=C(c1ccc(O)cc1)c1ccc(O)cc1	-20	i	i	2	-5	234
COCCN1C(=O)/C(=C/c2ccc(N3CCCC3)cc2C)SC1=S	60	i	+	0	2	419
Cc1cc(NC(=O)Cn2cnc3sccc3c2=O)no1	13	.	i	1	1	182
O=C(CN1CCC(C(=O)c2ccc3c(c2)OCCO3)CC1)NCc1ccccc1	10	i	i	0	2	722
CCNc1nc(Cl)nc(NCc2ccccc2)n1	17	i	i	0	-1	795
COC(=O)Cc1c(C)c2ccc(OCc3nn[nH]n3)c(C)c2oc1=O	28	+	i	2	0	116
CC(=O)c1ccc(OCC(O)COc2ccc(C(C)=O)cc2)cc1	3	i	i	1	1	367
CN(CC(=O)Nc1cccc(F)c1)C(=O)CSc1ccccc1	-4	i	i	0	3	494
CCn1c(CSc2nnc(-c3ccncc3)n2C)nc2cc(C(=O)O)ccc21	41*	i	i	0	2	188
CCc1cc(=O)oc2cc(C)cc(OCC(=O)NCC(O)c3ccccc3)c12 (centres undefined)	5	i	i	0	-1	572
O=C(NC1CCCC1)C1CCCN1C(=O)Nc1ccc(Cl)cc1 (centres undefined)	-3	i	i	1	0	0.0*
O=C(Nc1ccc(N2CCCC2)cc1)c1cc(Cl)ccc1Cl	10	i	+	0	-2	227
Cc1sc(NC(=O)c2sc3nc4c(C)cccc4cc3c2N)c(C#N)c1C	19	i	+	0	1	470
O=C(O)c1ccc(S(=O)(=O)N2CCCCCCC2)cc1	5	.	i	.	1	.
COc1ccc2oc(-c3ccccc3)c(C(=O)N3CCOCC3)c2c1	-5	+	i	0	3	409
CC(C)(C)NCC(O)COc1ccccc1C1CCCC1 (centres undefined)	3	.	+	0	-1	97
CCCS(=O)(=O)NC(=O)C1(C)CCCN(C(=O)c2cccnc2Oc2ccccc2)C1 (centres undefined)	5	.	i	.	0	.
SMILES	SKN-1 block	Rce1 inh	Myeloid diff 2	GRK2 aptamer HTS	Rin1-Abl PPI inh	T cell modulator
FC(F)(F)c1ccc(-c2csc(-c3ccno3)n2)cc1	44*	i	i	0	4	266
CCc1nc2sc3c(c2c(=O)n1CCO)CCC3	27	i	i	3	0	253
CC(C)CSc1oc(-c2ccco2)nc1S(=O)(=O)c1ccccc1	1	i	i	6	-3	146
O=C(NCc1ccc(OC(F)(F)F)cc1)c1cccc2c1C(=O)c1ccc(N3CCC(Cc4ccccc4)CC3)cc1S2(=O)=O	3	.	+	0	4	158
Nc1nc(C(c2ccccc2)c2ccccc2)cs1	7	i	+	0	1	212
COc1ccc(S(=O)(=O)N(C)C[C@H]2Oc3ccc(NC(=O)C4CCCCC4)cc3C(=O)N([C@H](C)CO)C[C@@H]2C)cc1	-3	.	i	2	8	330
Cc1cn([C@H]2C[C@H](O)[C@@H](COS(=O)(=O)O)O2)c(=O)[nH]c1=O	-1	.	i	0	6	212
CC(C)(C)S(=O)N1Cc2cc(=O)n(Cc3ccccc3)cc2[C@H]1CCO (some centres undefined)	1	.	i	.	0	.
COC(=O)c1ccc(Cl)c(NC(=O)CSc2nnc(-c3ccncc3)o2)c1	13	i	i	4	0	268
O=c1[nH]c2ccc(S(=O)(=O)Nc3ccc(Br)cc3)cc2[nH]1	10	i	i	0	-3	337
COc1ccc2c(c1)CC/C(=C/c1ccncc1)C2=O	-2	i	+	1	1	106
Cc1ccc(/C=N/Nc2cc(C)nc(NCc3ccccc3)n2)cc1	-5	i	i	0	2	338
COc1ccc([C@H]2C[C@@H](O)[C@H](n3cc(C4CC4)nn3)CN2CC2CCCCC2)cc1	-7	.	i	.	-1	.
CCCC(c1nnnn1Cc1ccco1)N1CCN(C2CCCC2)CC1 (centres undefined)	-4	i	i	0	-3	241
